23 compounds from ChEMBL document CHEMBL1124097, “9-(2-Fluorobenzyl)-6-(alkylamino)-9H-purines. A new class of anticonvulsant agents” (1988) can be followed below.

Bounds are passed on as bounds.

Assay type in all cases: functional
For assay [1], the system named is Rattus norvegicus. Kind of assay: Anticonvulsant activity against maximal electroshock-induced seizures in rats after oral administration. An outline of the steps:
(§1)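 Male Sprague-Dawley rats were protected against maximal electroshock-induced seizures. The ED50 is the dose that protects 50% of animals from the hind-limb extensor component, calculated by the method of Miller. For ED50s given with standard error, at least 12 animals per dose level and four doses per compound were used. Otherwise, three doses with six animals per point were used.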
On the technique in general: The maximal electroshock test induces tonic seizures with an electrical stimulus.

Assay [2] has as its system Rattus norvegicus. In words: Anticonvulsant activity against maximal electroshock-induced seizures in rats after intraperitoneal administration. To be noted: ip. Put shortly: as §1
Assay [3] concerns Rattus norvegicus. Kind of assay: Anticonvulsant activity against maximal electroshock-induced seizures in rats after ip administration at 25 mg/kg (compared to standard). To be noted: route intraperitoneal.

The ED50 is the dose at which the effect has come halfway, by size or by number of responders. Read a high ED50 as weaker potency. As a reminder, the inhibition in vivo is the share of the control response that was lost under treatment. High values mean a strong effect, low ones a weak effect.

Regarding `Nc1ncnc2c1ncn2Cc1ccccc1F`, the median effective dose (ED50) in assay [1] was 12 mg/kg; in assay [2] it was 4.5 mg/kg.

On to `CNc1ncnc2c1ncn2Cc1ccccc1`, for which the ED50 was determined as 12 mg/kg in assay [1] and 5 mg/kg in assay [2].

The compound `CNc1ncnc2c1ncn2Cc1ccc(N)cc1` returned an ED50 in assay [2] of 25 mg/kg.

As for `CN(C=O)c1ncnc2c1ncn2Cc1ccccc1F`, the figures for the ED50 in assay [1] and in assay [2] were 25 mg/kg and 11 mg/kg, respectively.

Turning to `Fc1ccccc1Cn1cnc2c(NC3CCC3)ncnc21`, the ED50 in assay [2] stood at 33 mg/kg.

The compound `CNc1ncnc2c1ncn2Cc1cccc(F)c1` gave a median effective dose (ED50) in assay [2] of 7 mg/kg.

Regarding `CNc1ncnc2c1ncn2Cc1cccc(OCc2ccccc2)c1`, the inhibition in vivo at 25 mg/kg in assay [3] was determined as 17%.

For `CN(C)c1ncnc2c1ncn2Cc1c(F)cccc1Cl`, the results for the 50% effective dose (ED50) in assay [1] and in assay [2] were 10 mg/kg and 5 mg/kg, respectively.

Turning to `CNc1ncnc2c1ncn2Cc1cccc(F)c1F`, the ED50 is > 50 mg/kg in assay [1] and 18 mg/kg in assay [2].

As for `CNc1ncnc2c1ncn2Cc1ccccc1Cl`, the ED50 in assay [1] is 12.5 mg/kg; in assay [2], 6.2 mg/kg.

In assay [2], `O=C1NC(=O)C(c2ccccc2)(c2ccccc2)N1` [PHENYTOIN] displayed an ED50 of 9.6 mg/kg.

As for `CNc1ncnc2c1ncn2Cc1ccc([N+](=O)[O-])cc1`, 25 mg/kg produced 0% inhibition in vivo in assay [3].

As to `CN(C)c1ncnc2c1ncn2Cc1ccccc1`, the ED50 was 12 mg/kg in assay [1] and 6 mg/kg in assay [2].

Regarding `CNc1ncnc2c1ncn2Cc1cccc(O)c1`, at 25 mg/kg the inhibition in vivo in assay [3] was 0%.

With `CNc1ncnc2c1ncn2Cc1c(F)cccc1Cl`, in assay [2], the 50% effect level (ED50) was put at a dose of 12.5 mg/kg.

Take `Fc1ccccc1Cn1cnc2c(N3CCC3)ncnc21`: in assay [2], the ED50 was > 50 mg/kg.

Regarding `Fc1ccccc1Cn1cnc2c(N3CCCC3)ncnc21`, the values for the ED50 in assay [1] and in assay [2] were 35 mg/kg and 12.5 mg/kg, respectively.

In the case of `CNc1ncnc2c1ncn2Cc1c(F)cccc1F`, it took a dose of 2.7 mg/kg to reach the 50% effect level in assay [1] (ED50).

In turn, `CNc1ncnc2c1ncn2Cc1ccc(F)cc1` gave an inhibition in vivo at 25 mg/kg in assay [3] of 33%.

As to `CC(C)(C)Nc1ncnc2c1ncn2Cc1ccccc1F`, in assay [2], the ED50 is > 50 mg/kg.

In assay [2], `CNc1ncnc2c1ncn2Cc1ccccc1C(F)(F)F` returned an ED50 of 20 mg/kg.

As for `CNc1ncnc2c1ncn2Cc1ccccc1C`, the ED50 came to 25 mg/kg in assay [1] and 10 mg/kg in assay [2].

For the compound `CNc1ncnc2c1ncn2Cc1ccc(F)cc1F`, the 50% effect level in assay [2] (ED50) was put at a dose of 20 mg/kg.
